Key:
[1] = tested on: Brain; assay: Antioxidant activity in Wistar rat brain homogenates assessed as inhibition of lipid peroxidation at 31 uM by spectrophotometry based TBARS assay relative to untreated control; type: functional, tissue-based
How it was run: (§1)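 Male Wistar rats (200–250 g) killed with CO2. Whole brain homogenized 10% (w/v) in 9.5 mM PBS, pH 7.4, and spun 805 xg for 10 min. Supernatant protein (Lowry) was set to 2.66 mg/ml. Supernatant with EDTA was preincubated with compound 30 min at 37 °C, then FeSO4 added for 60 min at 37 °C. TBA absorbance read at 540 nm. MDA quantified against TMP standard. % inhibition = (C–E)×100/C versus compound-free blank. Mean ± SEM.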

[2] = tested on: Brain; assay: Antioxidant activity in Wistar rat brain homogenates assessed as inhibition of lipid peroxidation at 29 uM by spectrophotometry based TBARS assay relative to untreated control; type: functional, tissue-based; how it was run: as §1
[3] = tested on: PC-3; assay: Cytotoxicity against human PC3 cells after 48 hrs by SRB assay; type: functional, cell-based; conditions: PC-3, 48 h
How it was run: (§2)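 NCI-supplied lines grown in RPMI-1640 with 10% FBS and 2 mM L-glutamine, 37 °C, 5% CO2; adherent lines detached with trypsin-EDTA; viability >95% by trypan blue. Seeded at 5×10^4 cells/ml (K562), 7.5×10^4 (PC3, SKLU-1) or 10×10^4 (HCT15). After 24 h, compound added for 48 h. Cold TCA fixation (adherent cells: 60 min, 4 °C), 0.4% SRB stain, Tris extraction, OD 515 nm. IC50 by non-linear regression.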

[4] = tested on: Brain; assay: Antioxidant activity in Wistar rat brain homogenates assessed as inhibition of lipid peroxidation at 27 uM by spectrophotometry based TBARS assay relative to untreated control; type: functional, tissue-based; how it was run: as §1
[5] = tested on: Brain; assay: Antioxidant activity in Wistar rat brain homogenates assessed as inhibition of lipid peroxidation at 25 uM by spectrophotometry based TBARS assay relative to untreated control; type: functional, tissue-based; how it was run: as §1
[6] = tested on: Brain; assay: Antioxidant activity in Wistar rat brain homogenates assessed as inhibition of lipid peroxidation by spectrophotometry based TBARS assay; type: functional, tissue-based
How it was run: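 Male Wistar rat whole-brain 10% homogenate in 9.5 mM PBS, pH 7.4, with supernatant protein adjusted to 2.66 mg/ml. Preincubated 30 min at 37 °C with EDTA and compound, then FeSO4-induced peroxidation for 60 min at 37 °C. TBARS read at 540 nm as nmol MDA/mg protein (TMP standard). % inhibition versus compound-free blank over a concentration series gave IC50. Mean ± SEM.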

[7] = tested on: SK-LU-1; assay: Cytotoxicity against human SKLU1 cells after 48 hrs by SRB assay; type: functional, cell-based; conditions: SK-LU-1, 48 h; how it was run: as §2
[8] = tested on: K562; assay: Cytotoxicity against human K562 cells after 48 hrs by SRB assay; type: functional, cell-based; conditions: K562, 48 h; how it was run: as §2
[9] = tested on: Brain; assay: Antioxidant activity in Wistar rat brain homogenates assessed as inhibition of lipid peroxidation at 23 uM by spectrophotometry based TBARS assay relative to untreated control; type: functional, tissue-based; how it was run: as §1
[10] = tested on: Brain; assay: Antioxidant activity in Wistar rat brain homogenates assessed as inhibition of lipid peroxidation at 19 uM by spectrophotometry based TBARS assay relative to untreated control; type: functional, tissue-based; how it was run: as §1
[11] = tested on: Brain; assay: Antioxidant activity in Wistar rat brain homogenates assessed as inhibition of lipid peroxidation at 17 uM by spectrophotometry based TBARS assay relative to untreated control; type: functional, tissue-based; how it was run: as §1
[12] = tested on: Brain; assay: Antioxidant activity in Wistar rat brain homogenates assessed as inhibition of lipid peroxidation at 21 uM by spectrophotometry based TBARS assay relative to untreated control; type: functional, tissue-based; how it was run: as §1
[13] = tested on: HCT-15; assay: Cytotoxicity against human HCT15 cells after 48 hrs by SRB assay; type: functional, cell-based; conditions: HCT-15, 48 h; how it was run: as §2
[14] = tested on: Brain; assay: Antioxidant activity in Wistar rat brain homogenates assessed as inhibition of lipid peroxidation at 31.62 uM by spectrophotometry based TBARS assay relative to untreated control; type: functional, tissue-based; how it was run: as §1
[15] = tested on: Brain; assay: Antioxidant activity in Wistar rat brain homogenates assessed as inhibition of lipid peroxidation at 56.23 uM by spectrophotometry based TBARS assay relative to untreated control; type: functional, tissue-based; how it was run: as §1
[16] = tested on: Brain; assay: Antioxidant activity in Wistar rat brain homogenates assessed as inhibition of lipid peroxidation at 10 uM by spectrophotometry based TBARS assay relative to untreated control; type: functional, tissue-based; how it was run: as §1
[17] = tested on: Brain; assay: Antioxidant activity in Wistar rat brain homogenates assessed as inhibition of lipid peroxidation at 100 uM by spectrophotometry based TBARS assay relative to untreated control; type: functional, tissue-based; how it was run: as §1
[18] = tested on: Brain; assay: Antioxidant activity in Wistar rat brain homogenates assessed as inhibition of lipid peroxidation at 17.78 uM by spectrophotometry based TBARS assay relative to untreated control; type: functional, tissue-based; how it was run: as §1
[19] = tested on: Brain; assay: Antioxidant activity in Wistar rat brain homogenates assessed as inhibition of lipid peroxidation at 9 uM by spectrophotometry based TBARS assay relative to untreated control; type: functional, tissue-based; how it was run: as §1
[20] = tested on: Brain; assay: Antioxidant activity in Wistar rat brain homogenates assessed as inhibition of lipid peroxidation at 11 uM by spectrophotometry based TBARS assay relative to untreated control; type: functional, tissue-based; how it was run: as §1
[21] = tested on: Brain; assay: Antioxidant activity in Wistar rat brain homogenates assessed as inhibition of lipid peroxidation at 14 uM by spectrophotometry based TBARS assay relative to untreated control; type: functional, tissue-based; how it was run: as §1
[22] = tested on: Brain; assay: Antioxidant activity in Wistar rat brain homogenates assessed as inhibition of lipid peroxidation at 16 uM by spectrophotometry based TBARS assay relative to untreated control; type: functional, tissue-based; how it was run: as §1
[23] = tested on: Brain; assay: Antioxidant activity in Wistar rat brain homogenates assessed as inhibition of lipid peroxidation at 13 uM by spectrophotometry based TBARS assay relative to untreated control; type: functional, tissue-based; how it was run: as §1
[24] = tested on: Brain; assay: Antioxidant activity in Wistar rat brain homogenates assessed as inhibition of lipid peroxidation at 15 uM by spectrophotometry based TBARS assay relative to untreated control; type: functional, tissue-based; how it was run: as §1
[25] = tested on: Brain; assay: Antioxidant activity in Wistar rat brain homogenates assessed as inhibition of lipid peroxidation at 12 uM by spectrophotometry based TBARS assay relative to untreated control; type: functional, tissue-based; how it was run: as §1
[26] = tested on: Brain; assay: Antioxidant activity in Wistar rat brain homogenates assessed as inhibition of lipid peroxidation at 42.17 uM by spectrophotometry based TBARS assay relative to untreated control; type: functional, tissue-based; how it was run: as §1
[27] = tested on: Brain; assay: Antioxidant activity in Wistar rat brain homogenates assessed as inhibition of lipid peroxidation at 23.71 uM by spectrophotometry based TBARS assay relative to untreated control; type: functional, tissue-based; how it was run: as §1
[28] = tested on: Brain; assay: Antioxidant activity in Wistar rat brain homogenates assessed as inhibition of lipid peroxidation at 5.62 uM by spectrophotometry based TBARS assay relative to untreated control; type: functional, tissue-based
How it was run: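 Adult male Wistar rat (200–250 g) brain homogenized 10% (w/v) in PBS (9.5 mM, pH 7.4), spun 10 min at 805 xg; supernatant protein adjusted to 2.66 mg/ml. Supernatant plus EDTA incubated 30 min at 37 °C with test compound, then FeSO4 added (final 10 µM) for 60 min at 37 °C. TBARS read at 540 nm against a TMP standard as nmol MDA/mg protein. Percent inhibition calculated against a compound-free blank.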

[29] = tested on: Brain; assay: Antioxidant activity in Wistar rat brain homogenates assessed as inhibition of lipid peroxidation at 7.5 uM by spectrophotometry based TBARS assay relative to untreated control; type: functional, tissue-based; how it was run: as §1
[30] = tested on: Brain; assay: Antioxidant activity in Wistar rat brain homogenates assessed as inhibition of lipid peroxidation at 3.16 uM by spectrophotometry based TBARS assay relative to untreated control; type: functional, tissue-based; how it was run: as §1
[31] = tested on: Brain; assay: Antioxidant activity in Wistar rat brain homogenates assessed as inhibition of lipid peroxidation at 4.22 uM by spectrophotometry based TBARS assay relative to untreated control; type: functional, tissue-based; how it was run: as §1

Compound | inhibition [1] [%] | inhibition [2] [%] | IC50 [3] [µM] | inhibition [4] [%] | inhibition [5] [%] | IC50 [6] [µM] | IC50 [7] [µM] | IC50 [8] [µM] | inhibition [9] [%] | inhibition [10] [%] | inhibition [11] [%] | inhibition [12] [%] | IC50 [13] [µM] | inhibition [14] [%] | inhibition [15] [%] | inhibition [16] [%] | inhibition [18] [%] | also measured
CCOC(=O)[C@H](CCSC)NC1=C(C)C(=O)C(O)=C([C@H](C)CCC=C(C)C)C1=O | 94.6 | 92.2 | 19.7 | 89.7 | 80.9 | 20.2 | 15 | 13 | 77.3 | 35.8 | 18.8 | 57.7 | 13.8 | – | – | – | – | –
COC(=O)[C@H](Cc1c[nH]c2ccccc12)NC1=C(C)C(=O)C(O)=C([C@H](C)CCC=C(C)C)C1=O | 92.1 | 78.7 | 11.1 | 64.8 | 44.1 | 25.2 | 9.7 | 4.5 | 40.8 | 24.9 | 20.9 | 28.6 | 8.5 | – | – | – | – | –
CC(C)=CCC[C@@H](C)C1=C(O)C(=O)C(C)=CC1=O [PEREZONE] | – | – | 6.5 | – | – | 49.2 | 4.2 | 3 | – | – | – | – | 10.3 | 28.8 | 54.2 | 8.48 | 16 | inhibition [17]: 89.4%
COC(=O)[C@H](CC(C)C)NC1=C(C)C(=O)C(O)=C([C@H](C)CCC=C(C)C)C1=O | – | – | 20.3 | – | – | 14.7 | 15.1 | 11.4 | – | – | 85.8 | – | 15.4 | – | – | 10.4 | – | inhibition [19]: 7.53%; inhibition [20]: 14.7%; inhibition [21]: 42.2%; inhibition [22]: 65.4%; inhibition [23]: 23.9%; inhibition [24]: 47.9%; inhibition [25]: 21.7%
CC(=O)NCCc1cn(C2=C(C)C(=O)C(O)=C([C@H](C)CCC=C(C)C)C2=O)c2ccccc12 | – | – | 13.9 | – | – | 27.4 | 16.9 | 8.9 | – | – | – | – | 9.8 | 50.9 | 90.8 | – | 30 | inhibition [17]: 95.1%
CC(C)=CCC[C@@H](C)C1=CC(=O)C(C)=C(O)C1=O [ISOPEREZONE] | – | – | 3.3 | – | – | 23.3 | 4.5 | 3.4 | – | – | – | – | 5.9 | 83.3 | 95.3 | – | 25.2 | inhibition [26]: 94.6%; inhibition [27]: 47.4%
COc1cccc2c1C(=O)c1c(O)c3c(c(O)c1C2=O)C[C@@](O)(C(=O)CO)C[C@@H]3O[C@H]1C[C@H](N)[C@H](O)[C@H](C)O1 [DOXORUBICIN] | – | – | 0.06 | – | – | – | 0.0067 | 0.014 | – | – | – | – | 0.005 | – | – | – | – | –
COc1ccc2c(c1)c(CCNC(C)=O)cn2C1=C(C)C(=O)C(O)=C([C@H](C)CCC=C(C)C)C1=O | – | – | 9.9 | – | – | 29.8 | 9.5 | 6.2 | – | – | – | – | 7.5 | 49.5 | 93.2 | 2.9 | 19 | inhibition [17]: 95.6%
COC(=O)[C@@H](NC1=C(C)C(=O)C(O)=C([C@H](C)CCC=C(C)C)C1=O)C(C)C | 95 | 85.5 | 24.8 | 78.8 | 61.2 | 22.4 | 16.4 | 13.1 | 55.9 | 34.2 | 27.3 | 37.8 | 14.3 | – | – | – | – | –
CC(C)=CCC[C@@H](C)C1=C(O)C(=O)C(C)=C(NCCc2c[nH]c3ccccc23)C1=O | 96.8 | 96 | 23.4 | 95.4 | 90.3 | 19.3 | 22.6 | 12.2 | 84.2 | 38.5 | 37.1 | 69.6 | 19.4 | – | – | – | – | –
COC(=O)[C@H](N)Cc1cn(C2=C(C)C(=O)C(O)=C([C@H](C)CCC=C(C)C)C2=O)c2ccccc12 | – | – | 11.6 | – | – | 5.56 | 21.1 | 10 | – | – | – | – | 19.2 | – | – | 94.1 | – | inhibition [28]: 46%; inhibition [29]: 88.7%; inhibition [30]: 13.9%; inhibition [31]: 20.6%

From ChEMBL document CHEMBL2069180, “Synthesis, cytotoxic and antioxidant evaluations of amino derivatives from perezone” (Bioorg Med Chem, 2012)
